Rows were chosen to be rich in hits. Some 2.4% of all compounds tested hit in one or more screens of this group.
LMPTP inh = blocks human LMPTP phosphatase | inhibition, % at 20 µM | AID 651560 | P24666 | recombinant LMPTP-A, OMFP fluorogenic substrate, fluorescence intensity | 0.22% of 360,000 active;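 active means compounds that cut the enzyme signal by at least half of the control window in the single-dose screen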;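 further: plate controls were DMSO wells with enzyme plus substrate for no effect and substrate without enzyme for full effect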
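Assay system: LMPTP-A, protein tyrosine phosphatase of low molecular weight / Medium: pH 6.0 Bis-Tris buffer with DTT and Triton X-100 / Schedule: 50 min enzyme reaction at room temperature, protected from light / Measured by: endpoint fluorescence intensity from OMFP dephosphorylation / Read-out basis: % inhibition relative to no-enzyme and uninhibited control wells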
SUMO1 PPI mod = modulators of human SUMO1-mediated protein-protein interactions; P63165; SUMO1 binding to a labelled peptide, TR-FRET, 1 h; inhibition, % at 20 µM; 0.33% of 360,000 active; AID 602429; in the data active means inhibition above about 37%
Scp1 inh = blocks human Scp-1 phosphatase activity. Q9GZU7. Recombinant Scp1, phosphopeptide, malachite green phosphate absorbance. inhibition, % at 20 µM. 0.88% of 340,000 active;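 active means inhibition above about 50% at 20 µM, limit read from the data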;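 further: plate controls were DMSO wells with enzyme for no effect and wells lacking enzyme for full effect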
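Test system: SCP-1 phosphatase catalytic domain, residues 76-261 | Compound dosing: One concentration, 20 µM, with 1.0% DMSO | Schedule: 45 min room-temperature reaction, 5 min colour, 30 min stabiliser | Detection: Absorbance at 630 nm | Read-out basis: % inhibition of SCP-1 phosphate liberation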
DNMT1 block = DNMT1 (human) enzyme inhibition. P26358. DNMT1 molecular beacon, Hinp1I cleavage, fluorescence. inhibition (reported as % activation of signal), % at 10 µM. 0.83% of 360,000 active. AID 588458; in the data active means inhibition above about 50%
NadD block = inhibitors of Staphylococcus aureus NadD. 0.78% of 360,000 active. purified NadD enzyme, colorimetric absorbance read-out. inhibition, % at 20 µM; in the data active means inhibition above about 26%
STEP block = inhibitors of human striatal-enriched phosphatase STEP. recombinant STEP, OMFP fluorogenic substrate, fluorescence. AID 588621. inhibition, % at 20 µM. 0.25% of 360,000 active;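 active means inhibition at 20 µM, scaled per plate between control wells, above about 37%, limit read from the data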;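 further: 0% = DMSO with enzyme and substrate and 100% = substrate only without enzyme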
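Also added – OMFP at 25 µM · Test system – STEP tyrosine phosphatase · Technique – FITC-channel fluorescence of OMFP product · Schedule – 20 min at room temperature, dark · Evaluation – control-normalized % inhibition with plate pattern correction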
NadD conf = NadD (S. aureus) inhibition, single concentration confirmation | shares compounds with NadD block | purified S. aureus NadD, colorimetric enzyme assay | inhibition, % at 20 µM | 13% of 2,000 active | AID 624309; in the data active means inhibition mostly above about 42%, no sharp cut-off; inactive means mostly below about 42%
The depositor's hits bear a star.

Results for O=C(Nc1ccc2c(c1)OCO2)C1CCCN1C(=O)Nc1cccc(F)c1 (stereo unspecified) ?
LMPTP inh: -1; SUMO1 PPI mod: 0; Scp1 inh: 0; DNMT1 block: 0; NadD block: 5; STEP block: -4

Results for O=C(CC1N=C2c3ccccc3N=C(SCc3ccc(Cl)cc3)N2C1=O)NCc1ccco1 (stereo unspecified) ?
LMPTP inh: 3; SUMO1 PPI mod: 6; Scp1 inh: 10; DNMT1 block: 30; NadD block: 49*; STEP block: 4; NadD conf: 60*

How did CCOc1cc(/C=C2\N=C(SC)SC2=O)cc([N+](=O)[O-])c1OC(C)=O do in these assays?
LMPTP inh: 3; SUMO1 PPI mod: 9; Scp1 inh: -12; DNMT1 block: 7; NadD block: 46*; STEP block: 13; NadD conf: 2

What do the screens show for `Cc1ccc(NC(=O)C(C)OC(=O)c2cc(=O)[nH]c3ccccc23)cc1S(=O)(=O)N1CCOCC1` (stereo unspecified)?
LMPTP inh: 5; SUMO1 PPI mod: -3; Scp1 inh: 16; DNMT1 block: -10; NadD block: 35*; STEP block: 0; NadD conf: 41

How did Cc1cc(C(=O)Nc2cccc(C(=O)O)c2)c(C)o1 do in these assays?
LMPTP inh: -1; SUMO1 PPI mod: 0; Scp1 inh: 6; DNMT1 block: 6; NadD block: 2; STEP block: -1

How did CCOc1ccccc1CN1CCC(N2CCC(C(=O)NC3CC3)CC2)CC1 do in these assays?
LMPTP inh: -2; SUMO1 PPI mod: 7; Scp1 inh: -10; DNMT1 block: 0; NadD block: -8; STEP block: 0

How did CC1CC(C)CN(C(=O)c2ccc3c(=O)n(Cc4ccc5c(c4)OCO5)c(=S)[nH]c3c2)C1 (stereo unspecified) do in these assays?
LMPTP inh: 1; SUMO1 PPI mod: 0; Scp1 inh: -13; DNMT1 block: 1; NadD block: 32*; STEP block: 1; NadD conf: 5

How did O=C(Nc1ccccn1)C1(c2ccccc2)CCCC1 do in these assays?
LMPTP inh: 0; SUMO1 PPI mod: -2; Scp1 inh: -3; DNMT1 block: 3; NadD block: -6; STEP block: -2

Results for O=C1ON=C(c2ccc(Cl)cc2)/C1=C/c1ccc(O)cc1 ?
Scp1 inh: -1

What do the screens show for `COCCN1C(=O)Cc2c1nc(N)c1c(N)nc(N3CCN(c4ccc(F)cc4)CC3)c(C#N)c21`?
LMPTP inh: 12; SUMO1 PPI mod: 4; Scp1 inh: -8; DNMT1 block: -22; NadD block: 37*; STEP block: 9; NadD conf: 9

What do the screens show for `Cc1ccc(NC(=O)CCCN2C(=O)/C(=C/C=C/c3ccccc3)SC2=S)cc1`?
LMPTP inh: 1; SUMO1 PPI mod: 1; Scp1 inh: -7; DNMT1 block: -7; NadD block: 15; STEP block: 1

Results for NC(=O)c1c(NC(=O)COC(=O)CSc2nnc(-c3ccc(Cl)cc3)o2)sc2c1CCC2 ?
LMPTP inh: 3; SUMO1 PPI mod: 10; Scp1 inh: -2; DNMT1 block: 16; NadD block: 40*; STEP block: 0; NadD conf: 8

What do the screens show for `O=C1c2ccccc2C(=O)N1Cc1ccco1`?
LMPTP inh: 0; SUMO1 PPI mod: -8; Scp1 inh: -10; DNMT1 block: 0; NadD block: 8; STEP block: -7

What do the screens show for `Cc1nn(-c2ccccc2)c(Cl)c1C(=O)OC(C)C(=O)Nc1ccc2c(c1)OCO2` (stereo unspecified)?
LMPTP inh: 1; SUMO1 PPI mod: 2; Scp1 inh: -9; DNMT1 block: -13; NadD block: -2; STEP block: -13

How did COC(=O)[C@@H]1CCCN1Cc1c(C(=O)N2CCCCC2)nc2c(C)cccn12 do in these assays?
LMPTP inh: 0; SUMO1 PPI mod: 2; Scp1 inh: -3; DNMT1 block: -2; NadD block: 2; STEP block: -2

What do the screens show for `COc1ccc(C(=O)Nc2cc(S(=O)(=O)N3CCCCC3)ccc2C)cc1`?
LMPTP inh: -2; SUMO1 PPI mod: 1; DNMT1 block: -15; NadD block: -6; STEP block: -1

What do the screens show for `COc1cccc(C2=CC(=O)CCC2)c1`?
LMPTP inh: -2; SUMO1 PPI mod: -8; Scp1 inh: -6; DNMT1 block: 0; NadD block: -3; STEP block: -2

What do the screens show for `O=c1cc(/N=C/c2coc3c(ccc4ccccc43)c2=O)[nH]c(=S)[nH]1`?
LMPTP inh: -1; SUMO1 PPI mod: 13; Scp1 inh: -4; DNMT1 block: -5; NadD block: 65*; STEP block: 2; NadD conf: 2

How did O=C1Nc2cc(C(=O)NCCN3CCCCCC3)ccc2S/C1=C/c1ccccc1F do in these assays?
LMPTP inh: 3; SUMO1 PPI mod: -61; DNMT1 block: 4; NadD block: 46*; STEP block: 7; NadD conf: -11

What do the screens show for `COc1ccc(NC(=O)c2c[nH]n3c(=O)cc(C4CCN(C(=O)OC(C)(C)C)CC4)nc23)cc1Cl`?
LMPTP inh: 5; SUMO1 PPI mod: 12; Scp1 inh: 13; DNMT1 block: -24; NadD block: 29*; STEP block: 0; NadD conf: 20

Results for CCOc1ccccc1Nc1nc(-c2sc(NC(=O)c3ccco3)nc2C)cs1 ?
LMPTP inh: 4; SUMO1 PPI mod: 7; Scp1 inh: 1; DNMT1 block: -27; NadD block: 31*; STEP block: 1; NadD conf: 24

Results for CCCCN(CC)Cc1ccc(CNC(=S)Nc2ccc(C)cc2Cl)o1 ?
LMPTP inh: 2; SUMO1 PPI mod: -4; Scp1 inh: -5; DNMT1 block: -7; NadD block: -5; STEP block: 5

Assay outcomes: PubChem BioAssay, Sanford-Burnham Center for Chemical Genomics
